In ChEMBL document CHEMBL1141958, “Toll-like receptor 2 antagonists. Part 1: preliminary SAR investigation of novel synthetic phospholipids” (Bioorg Med Chem Lett, 2005):

How the values were obtained:
Toll-like receptor 2 [1] = target: T1, Toll-like receptor 2 (Homo sapiens, UniProt O60603); test: Antagonistic potency at TLR2 expressed in HEK293 cells; format: functional, cell-based
Toll-like receptor 4 = Toll-like receptor 4 (Homo sapiens, UniProt O00206); test: Antagonistic potency at human TLR4 expressed in HEK293 cells; format: functional, cell-based
Toll-like receptor 2 [2] = target: T1, Toll-like receptor 2; test: Antagonistic activity at TLR in human PBMC; format: functional
Method in brief: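 PBMCs purified from heparinized blood of healthy human donors, seeded at 50,000 cells per well. Pam3CysSK4 (50 ng/ml) added together with compound at 30, 10, 3, 1, 0.3, 0.1 and 0.03 µM; 6 h at 37 °C. Supernatants collected by centrifugation, stored at -20 °C, TNFα measured by ELISA.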

Sequence of Toll-like receptor 4 (O00206 whole entry): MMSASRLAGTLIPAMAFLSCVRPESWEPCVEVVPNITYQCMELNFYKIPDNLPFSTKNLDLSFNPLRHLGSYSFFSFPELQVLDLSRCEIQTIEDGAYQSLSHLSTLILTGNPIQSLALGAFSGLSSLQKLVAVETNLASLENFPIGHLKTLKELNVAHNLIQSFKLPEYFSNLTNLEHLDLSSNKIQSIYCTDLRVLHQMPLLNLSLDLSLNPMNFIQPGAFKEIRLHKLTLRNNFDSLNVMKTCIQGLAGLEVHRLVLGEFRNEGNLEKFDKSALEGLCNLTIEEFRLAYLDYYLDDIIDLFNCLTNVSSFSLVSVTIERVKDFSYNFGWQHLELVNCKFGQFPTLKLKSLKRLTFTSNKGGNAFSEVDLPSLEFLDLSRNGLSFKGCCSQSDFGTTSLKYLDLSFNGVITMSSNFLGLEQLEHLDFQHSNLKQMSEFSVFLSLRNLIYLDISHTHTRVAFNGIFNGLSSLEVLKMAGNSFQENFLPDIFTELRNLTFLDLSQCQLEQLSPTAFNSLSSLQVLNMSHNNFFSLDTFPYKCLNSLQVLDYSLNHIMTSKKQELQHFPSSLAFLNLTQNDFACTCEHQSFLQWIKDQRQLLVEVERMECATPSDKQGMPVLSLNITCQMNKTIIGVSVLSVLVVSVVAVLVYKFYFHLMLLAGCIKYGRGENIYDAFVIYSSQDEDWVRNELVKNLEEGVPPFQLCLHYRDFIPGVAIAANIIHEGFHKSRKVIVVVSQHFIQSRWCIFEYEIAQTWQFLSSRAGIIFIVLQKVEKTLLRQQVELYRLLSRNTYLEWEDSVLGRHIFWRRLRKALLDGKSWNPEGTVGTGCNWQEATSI
T1 sequence (O60603 whole entry): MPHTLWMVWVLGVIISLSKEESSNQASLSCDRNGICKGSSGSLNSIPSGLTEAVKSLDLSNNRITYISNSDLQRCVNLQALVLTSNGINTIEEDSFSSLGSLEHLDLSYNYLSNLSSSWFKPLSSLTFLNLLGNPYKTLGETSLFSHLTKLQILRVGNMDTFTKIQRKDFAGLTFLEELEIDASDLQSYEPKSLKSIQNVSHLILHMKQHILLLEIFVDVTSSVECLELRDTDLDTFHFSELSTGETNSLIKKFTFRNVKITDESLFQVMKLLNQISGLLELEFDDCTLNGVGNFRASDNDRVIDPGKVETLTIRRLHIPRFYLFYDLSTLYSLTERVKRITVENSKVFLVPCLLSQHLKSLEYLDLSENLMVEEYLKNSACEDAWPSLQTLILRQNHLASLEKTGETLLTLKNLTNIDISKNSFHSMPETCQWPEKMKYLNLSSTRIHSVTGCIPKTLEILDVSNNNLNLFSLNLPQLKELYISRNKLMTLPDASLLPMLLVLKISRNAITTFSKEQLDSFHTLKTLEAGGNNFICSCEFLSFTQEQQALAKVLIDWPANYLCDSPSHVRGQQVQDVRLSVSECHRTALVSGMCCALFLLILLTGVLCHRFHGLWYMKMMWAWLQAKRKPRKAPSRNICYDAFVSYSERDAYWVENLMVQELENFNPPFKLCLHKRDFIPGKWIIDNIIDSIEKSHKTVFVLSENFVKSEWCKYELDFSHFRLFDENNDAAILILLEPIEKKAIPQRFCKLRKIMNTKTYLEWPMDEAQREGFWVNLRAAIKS

`CCCCCCCCCCCCCC(=O)N[C@H](COCC[C@@H](CCCCCCC)OC(=O)CCCCCCCCCCC)COP(=O)(O)OCCNC(=O)CCc1ccc(O)cc1` showed an IC50 (Toll-like receptor 2 [1]) of 2150 nM.
`CCCCCCCCCCCCCC(=O)O[C@H](COCC[C@@H](CCCCCCC)OC(=O)CCCCCCCCCCC)COP(=O)(O)OCCNC(=O)C(Cc1ccc(O)cc1)C(=O)O` (some centres undefined) showed an IC50 (Toll-like receptor 2 [1]) of 1250 nM.
`CCCCCCCCCCCCCC(=O)N[C@H](COCC[C@H](CCCCCCC)OC(=O)CCCCCCCCCCC)COP(=O)(O)OCCNC(=O)C(Cc1ccc(O)cc1)C(=O)O` (some centres undefined) showed an IC50 (Toll-like receptor 4) of 160 nM and an IC50 (Toll-like receptor 2 [1]) of 6460 nM.
With `CCCCCCCCCCCCCC(=O)N[C@@H](COP(=O)(O)OCCNC(=O)C(Cc1ccc(O)cc1)C(=O)O)C(=O)OCC[C@@H](CCCCCCC)OC(=O)CCCCCCCCCCC` (some centres undefined) the IC50 (Toll-like receptor 2 [1]) was 950 nM.
With `CCCCCCCCCCCCCC(=O)N[C@@H](COCC[C@H](CCCCCCC)OC(=O)CCCCCCCCCCC)COP(=O)(O)OCCNC(=O)C(Cc1ccc(O)cc1)C(=O)O` (some centres undefined) the IC50 (Toll-like receptor 4) was 80 nM and the IC50 (Toll-like receptor 2 [1]) was 6900 nM.
Work on `CCCCCCCCCCCCCC(=O)N[C@H](COCC[C@@H](CCCCCCC)NC(=O)CCCCCCCCCCC)COP(=O)(O)OCCNC(=O)C(Cc1ccc(O)cc1)C(=O)O` (some centres undefined) yielded an IC50 (Toll-like receptor 2 [1]) of 5200 nM.
`CCCCCCCCCCCCCC(=O)N[C@@H](COP(=O)(O)OCCNC(=O)C(Cc1ccc(O)cc1)C(=O)O)C(=O)NCC[C@@H](CCCCCCC)OC(=O)CCCCCCCCCCC` (some centres undefined) showed an IC50 (Toll-like receptor 2 [1]) of 900 nM.
For `CCCCCCCCCCCCCC(=O)N[C@H](COCC[C@@H](CCCCCCC)OC(=O)CCCCCCCCCCC)COP(=O)(O)OCCNC(=O)C(Cc1ccc(O)cc1)C(=O)O` (some centres undefined), the IC50 (Toll-like receptor 2 [2]) was 1600 nM, the IC50 (Toll-like receptor 4) was 350 nM and the IC50 (Toll-like receptor 2 [1]) was 3070 nM.
`CCCCCCCCCCCCCC(=O)N[C@@H](COCC[C@@H](CCCCCCC)OC(=O)CCCCCCCCCCC)COP(=O)(O)OCCNC(=O)C(Cc1ccc(O)cc1)C(=O)O` (some centres undefined) showed an IC50 (Toll-like receptor 4) of 250 nM and an IC50 (Toll-like receptor 2 [1]) of 22000 nM.
